Bioassay records deposited in PubChem BioAssay by several laboratories.
TAAR1 antagonist: human TAAR1 antagonism; 360,000 compounds, 1.5% hits; inhibition, % at 3 µM; Q96RJ0; CHO RD-HGA16 TAAR1, Fluo-8 calcium fluorescence, antagonist;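 active means inhibition above a per-plate cutoff, the mean inhibition of test compounds on that plate plus 3 SD, cut at about 49% in these data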;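 further: 0% = DMSO plus EC80 beta-PEA response and 100% = DMSO alone without agonist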
Target sequence (Q96RJ0 whole entry, looked up): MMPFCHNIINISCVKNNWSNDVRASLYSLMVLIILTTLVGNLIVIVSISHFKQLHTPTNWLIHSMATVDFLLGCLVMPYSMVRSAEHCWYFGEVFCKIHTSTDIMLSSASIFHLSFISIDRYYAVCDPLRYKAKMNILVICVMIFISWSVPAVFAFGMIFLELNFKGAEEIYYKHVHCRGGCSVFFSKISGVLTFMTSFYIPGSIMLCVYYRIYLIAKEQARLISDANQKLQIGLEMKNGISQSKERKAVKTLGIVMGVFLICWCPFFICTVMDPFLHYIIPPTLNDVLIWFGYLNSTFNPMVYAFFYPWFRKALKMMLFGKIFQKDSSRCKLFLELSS
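Test system: CHO RD-HGA16 cells bearing hTAAR1 | Reagent: β-PEA, EC80 | Compound dosing: 3 µM, single point | Schedule: Dye loading 75 min at 37 °C, then 30 min room temperature | Signal: Calcium fluorescence with Fluo-8 | Evaluation: Percent inhibition of PEA-evoked calcium signal, max/basal emission ratio | Control set: DMSO-only wells and EC80 β-PEA-stimulated wells | Repeats: Singlicate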
Beta2AR agonist: agonists of human beta-2 adrenergic receptor inducing internalization | Am2.2-beta2AR cells, FAP receptor internalization, flow cytometry | P07550 | 340,000 compounds, 0.43% hits | AID 504454 | response, % (no concentration beside the values);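 active means response above a set limit, near 3 SD of response in nonfluorescent compounds, cut at about 42% in these data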
TAAR1 ag: agonists of human TAAR1 | Q96RJ0 | CHO RD-HGA16 TAAR1, Fluo-8 calcium fluorescence; vehicle wells 0%, saturating PEA agonist 100% | activation, % at 3 µM | 360,000 compounds, 0.99% hits;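 active means activation above the mean activation of all test compounds in the run plus 3 SD, cut at about 38% in these data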
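Repeats: no replicates (n 1) | Material: CHO-derived RD-HGA16 cells with stable Gα16 and human TAAR1 | Technique: Kinetic Fluo-8 calcium fluorescence | Schedule: 17-24 h seeding, 75 min 37 °C dye, 30 min RT | Evaluation: % activation from peak over basal fluorescence ratio, DMSO-to-PEA scaled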
HTR2A ag: activates the mouse 5-HT2A serotonin receptor; P35363; CHO-K1 mHTR2A beta-arrestin complementation, luminescence; percent of 30 µM serotonin response; activation, % at 7.6 µM; 360,000 compounds, 0.66% hits;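 active means activation above a run cutoff, the mean activation of all tested compounds plus 3 SD, cut at about 14% in these data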;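 further: 0% = plate median of compound wells and 100% = 30 µM serotonin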
MC4R antag cAMP: blocks human MC4R cAMP signaling; P32245; MC4R-expressing cells, MTII-stimulated cAMP, LANCE TR-FRET; inhibition, % at 6.5 µM; 360,000 compounds, 0.48% hits; AID 540295;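 active means inhibition above its plate's cutoff, the mean of tested wells on that plate plus 3 SD, cut at about 29% in these data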;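 further: 0% = Melanotan II alone and 100% = Melanotan II plus saturating MCL0020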
Target sequence (P32245 whole entry, looked up): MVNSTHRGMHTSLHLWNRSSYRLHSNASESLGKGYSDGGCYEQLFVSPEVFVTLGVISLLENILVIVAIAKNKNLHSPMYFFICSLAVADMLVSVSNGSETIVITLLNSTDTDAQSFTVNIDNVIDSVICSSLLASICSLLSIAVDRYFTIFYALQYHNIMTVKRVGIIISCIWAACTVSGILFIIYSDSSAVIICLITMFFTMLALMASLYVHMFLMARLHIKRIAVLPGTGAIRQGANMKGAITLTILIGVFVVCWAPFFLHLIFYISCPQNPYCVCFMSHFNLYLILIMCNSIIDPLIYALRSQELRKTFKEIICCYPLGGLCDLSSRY
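Assay system: human MC4R-expressing U2OS cells; reagent: Melanotan II stimulation of cells; dosing: 6.5 µM single dose; timing: compound 30 min, challenge 1 h, detection 1 h; signal: TR-FRET cAMP assay; replicates: one well per compound, no replicates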
MC4R ag barr: agonists of human melanocortin 4 receptor (MC4R) beta-arrestin | P32245 | U2OS MC4R beta-arrestin complementation, luminescence; percent of melanotan II response, DMSO zero | activation, % at 8.9 µM | 360,000 compounds, 0.98% hits | AID 540308;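 active means activation above a per-plate cutoff, the mean activation of sample wells on that plate plus 3 SD, cut at about 8% in these data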
Beta2AR ag CP1: activates human beta-2 adrenergic receptor | Am2.2-beta2AR cells, FAP surface receptor, flow cytometry; stronger effect = lower value | percent response (surface receptor), % at 10 µM | shares compounds with Beta2AR agonist | 1,100 compounds, 25% hits;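 active means surface receptor percent response at or below 58%, roughly 3 SD from nonfluorescent compounds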
FAP fluor counter: counter-screen for beta-2AR agonists: fluorescence in Am2.2 cells | shares compounds with Beta2AR agonist | FAP fluorogen flow cytometry, fluorescence counterscreen; stronger effect = lower value | calls only at 10 µM | 1,100 tested, under 10 active | AID 588765;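 active means percent response below a set limit in fluorescence channel 1 and below 50% in channel 8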
Numbers without * were called inactive; i = inactive; / = not tested or not shown. The list is not random: actives were taken first. Their share in the collection is about 4.3%.

SMILES	TAAR1 antagonist	Beta2AR agonist	TAAR1 ag	HTR2A ag	MC4R antag cAMP	MC4R ag barr	Beta2AR ag CP1	FAP fluor counter
NC(=O)c1ccccc1OCc1nnc(-c2ccccc2Br)o1	10.0	-9.8	4.2	7.2	5.3	-1.1	119.0	i
CN(C)c1ccc(/C=N/NC(=S)NCc2ccccc2)cc1	10.5	-15.0	-1.3	1.5	4.4	-0.1	/	/
COc1cc(Cl)ccc1OCc1cc(C(=O)NC2CCc3ccccc32)no1 (configuration not stated)	-36.2	-2.0	2.3	1.5	5.8	4.8	/	/
CCN(C(=O)CSc1nc(-c2cccs2)nc2ccccc12)C1CCS(=O)(=O)C1 (configuration not stated)	-14.2	-10.5	1.5	1.8	-1.5	-0.7	/	/
COC(=O)c1ccccc1NC(=O)Cn1nnc(-c2ccc(OC)cc2)n1	2.4	-11.6	15.6	6.5	-7.8	0.9	94.0	i
COCCN=C1N[C@@H](c2cccc(C(F)(F)F)c2)C(C(=O)OC)=C(C)N1Cc1ccccc1	11.9	36.7	7.6	-7.1	-3.9	-0.5	/	/
O=C(N[C@@H](Cc1ccccc1)C(=O)OCc1ccccc1)c1nc[nH]c1C(=O)NCc1ccccc1	36.6	62.9*	5.6	-5.3	4.4	7.2	105.6	i
O=C(NCCCN1CCN(CCCNC(=O)c2ccc3c(c2)OCO3)CC1)c1ccc2c(c1)OCO2	4.7	-1.4	8.1	-1.3	-3.1	-2.0	103.0	i
CN(CC(=O)N1CCN(c2ccccn2)CC1)S(=O)(=O)c1ccccc1	-0.7	50.7*	9.1	-1.7	10.8	-0.8	59.4	i
CCCOc1ccc(-c2nnn(CC(=O)Nc3cccc(C(=O)OC)c3)n2)cc1	15.5	-8.8	10.3	-2.8	0.7	0.9	110.1	i
CC1=C(C(=O)OCc2ccccc2)C(c2ccc(-c3ccccc3)cc2)NC(=O)N1CCCC(=O)O (configuration not stated)	32.7	/	9.9	/	/	/	/	/
CC(C)c1ccc(NC(=O)C(c2ccc3c(c2)OCO3)N2CCC3(CC2)OCCO3)cc1 (configuration not stated)	-6.9	8.0	3.1	-1.6	3.5	-0.8	127.4	i
Cc1ccc(/C=C2/Sc3ccc(C(=O)NCCN4CCOCC4)cc3NC2=O)cc1	9.8	10.7	0.3	-6.3	2.3	-2.8	/	/
CCOc1cc(CNc2ccc3c(c2)OCCO3)cc(Br)c1OC	11.9	45.8*	4.2	-4.2	-22.9	-1.9	86.8	i
c1coc(-c2nc3c4ccccc4ccn3c2Cc2ccsc2)c1	-12.2	/	0.4	/	/	/	/	/
COc1ccc(Cl)cc1NC(=O)COc1ccc(S(=O)(=O)N2CCOCC2)cc1C	-5.1	0.4	3.9	5.4	7.6	-0.3	74.9	i
COc1ccc(NC(=O)Cn2nnc(-c3ccc(CN4CCOCC4)cc3)n2)c(OC)c1	11.7	5.9	6.3	2.7	-1.9	2.5	106.2	i
Cc1ccc(Cl)cc1NC(=O)c1cc2ccccc2cc1O	-0.2	43.6*	4.6	5.4	25.5	8.4*	94.7	i
COc1ccc(-c2nc3scc(-c4ccc(OC)c(OC)c4)c3c(=O)o2)cc1	/	51.0*	/	1.4	-8.7	0.9	87.9	i
O=C(CCCn1c(=O)[nH]c2ccsc2c1=O)N1CCN(Cc2ccc3c(c2)OCO3)CC1	3.7	-21.3	-1.3	5.0	2.2	1.4	/	/
COc1cc(-c2cccs2)cc(=O)c2c(C)oc(C)c12	-5.5	-12.2	13.2	-0.4	0.6	0.3	112.3	i
O=C(Nc1ccc(NC(=O)c2ccccc2F)cc1)c1cccs1	7.4	-0.4	22.7	3.9	-4.4	-2.4	113.1	i
CCOC(=O)c1ccc(NC(=O)Cn2nnc(-c3ccccc3C)n2)cc1	34.3	-6.2	11.2	-0.5	4.7	2.0	121.0	i
CCCNC(=O)c1ccc2c(=O)c(O)c(-c3ccc(C)cc3)[nH]c2c1	21.8	4.2	2.9	-4.4	5.2	1.2	/	/
COCCCNc1ncnc2c1sc1nc(-c3ccco3)c3c(c12)CC(C)(C)OC3	1.1	98.8*	6.1	1.0	-7.5	0.9	20.1*	i
SMILES	TAAR1 antagonist	Beta2AR agonist	TAAR1 ag	HTR2A ag	MC4R antag cAMP	MC4R ag barr	Beta2AR ag CP1	FAP fluor counter
COc1ccc(C(O)c2ncc(-c3cccc(C(F)(F)F)c3)[nH]2)cc1F (configuration not stated)	-14.3	/	15.7	-2.9	3.7	-2.4	/	/
O=C(CCn1c(=O)[nH]c2ccsc2c1=O)NCc1ccc(F)cc1	-8.8	-6.7	0.6	-3.1	10.2	-1.2	94.7	i
CCOc1ccc(NC(=O)COc2ccc(S(=O)(=O)N3CCOCC3)cc2)cc1	-11.6	-3.5	0.8	2.3	5.2	-1.3	50.9*	i
O=S(=O)(NCC1CCCN(Cc2ccccc2O)C1)c1cccc2cccnc12 (configuration not stated)	-7.6	3.6	1.7	1.7	-0.9	-4.5	/	/
CCC1CCCCN1CC(=O)Nc1cc(C)nn1-c1nc(C)cc(C)n1 (configuration not stated)	-5.1	-12.5	2.8	3.1	5.4	0.5	122.7	i
Cc1ccc(-c2c(NCCc3ccccc3)c(=O)c2=O)cc1	-4.8	-15.5	1.9	-5.4	6.5	3.7	/	/
CC(=O)C1CN(S(=O)(=O)c2ccc(C)cc2)C(c2ccccc2)CC1C (configuration not stated)	-24.8	/	4.2	-9.9	/	/	/	/
C#CCOCCOCCOCCNc1nc(N2CCN(C(=O)[C@H](Cc3cc4ccccc4[nH]3)n3cc([C@@H](N)Cc4ccc(O)cc4)nn3)CC2)nc(N2CCN(C(=O)[C@H](Cc3cc4ccccc4[nH]3)n3cc([C@@H](N)CC(C)C)nn3)CC2)n1	/	73.0*	/	/	/	/	/	/
COc1ccc2nc(N3CCN(C(=O)C4COc5ccccc5O4)CC3)sc2c1 (configuration not stated)	31.9	2.8	9.2	0.5	0.7	-1.6	/	/
COc1ccc(C(=O)NCCCN2CCN(CCCNC(=O)c3ccc(OC)c(OC)c3)CC2)cc1OC	-12.0	0.8	3.0	10.0	-3.8	0.2	99.7	i
O=C(COC(=O)[C@@H]1CCCN1C(=O)c1cccs1)Nc1cccc([N+](=O)[O-])c1	14.9	-2.5	7.3	2.9	-1.7	-1.0	/	/
Cc1ccc(-c2csc3ncnc(Sc4nnc(CN5CCCCCC5=O)o4)c23)cc1	8.5	42.3*	14.9	-7.5	6.3	-1.4	87.3	i
Cc1ccc(C)c(C(=O)CSc2nnc(C)s2)c1	7.2	-0.8	5.9	-1.3	-0.7	-0.1	/	/
Cc1ccc(S(=O)(=O)N(CC(=O)NC2CCCCCC2)c2ccccc2F)cc1	-3.8	-6.3	21.2	13.7	-1.0	-0.4	/	/
CCN(Cc1ccccc1)C(=O)CSc1n[nH]c(N)n1	-15.2	-1.8	9.4	1.4	-0.5	-1.2	/	/
CN(C(=O)c1ccc(NC(=O)Cc2cccc(NC(=O)C3CCN(C(=O)C4CCC4)CC3)c2)cc1)C1CCCC1	6.8	5.3	1.1	7.6	-8.0	-0.4	119.1	i
Cc1cccc(C)c1-n1nnnc1C(c1ccnc2ccccc12)N1CCCN(C(=O)OC(C)(C)C)CC1 (configuration not stated)	-9.5	/	-1.2	-0.6	/	/	/	/
